# Source: ChEMBL document CHEMBL1126796, “2-(Alkylamino)nicotinic acid and analogs. Potent angiotensin II antagonists” (J Med Chem, 1993)
# Activity calls are given as the source filed them. The rule behind the calls is not given here.
# Columns and labels:
# Rattus norvegicus [1] = experiment: % decrease in blood pressure after 24 hours at a dose of 1 mg/kg in male rats by using Furosemide-treated spontaneous hypertensive model; assay type: functional
# Outline: (§1)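 Male SHR, 20-24 weeks old, pretreated with furosemide 10 mg/kg sc at 22 and 4 h before the experiment; compound dosed orally. Arterial pressure was recorded from an indwelling femoral artery catheter with on-line blood pressure and heart rate analysis. Read-out is % fall in blood pressure at 4 h and at 24 h, ±SEM, with number of rats.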
# Rattus norvegicus [2] = experiment: % decrease in blood pressure after 4 hours at a dose of 1 mg/kg in male rats by using Furosemide-treated spontaneous hypertensive model; assay type: functional; outline: as §1
# Rattus norvegicus [3] = experiment: % decrease in blood pressure after 24 hours at a dose of 10 mg/kg in male rats by using Furosemide-treated spontaneous hypertensive model; assay type: functional; outline: as §1
# Rattus norvegicus [4] = experiment: % decrease in blood pressure after 4 hours at a dose of 10 mg/kg in male rats by using Furosemide-treated spontaneous hypertensive model; assay type: functional; outline: as §1
# Rattus norvegicus [5] = experiment: % decrease in blood pressure after 4 hours at a dose of 10 mg/kg in male rats by using Renal artery hypertensive model; assay type: functional
# Outline: (§2)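 Male Sprague-Dawley rats (300-350 g) were made hypertensive by renal artery ligation and used on day 6 or 7 after ligation. Arterial pressure was measured from an indwelling femoral artery catheter, with blood pressure and heart rate recorded on line. Read-out is % decrease in blood pressure at 4 h, ±SEM, with number of rats.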
# Rattus norvegicus [6] = experiment: % decrease in blood pressure after 4 hours in male rats at a dose of 3 mg/kg by using Renal artery hypertensive model; IA means inactive; assay type: functional, organism-based; set-up: dose 3 mg/kg; outline: as §2
# [7] = Area under curve after oral dose of 0.1 mg//kg; assay type: ADME
# Outline: (§3)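 Male Sprague-Dawley-derived rats were dosed with compound in normal saline (1 mL/kg), by gavage or as a slow IV bolus into the jugular vein. Heparinized tail-vein blood was taken at 0.25-24 h, extracted liquid-liquid and assayed by reverse-phase HPLC. Cmax is the observed peak concentration and AUC is mean (SEM). F compares oral with IV AUC, corrected for dose and assuming dose proportionality.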
# [8] = Area under curve after oral dose of 0.3 mg/kg; assay type: ADME, organism-based; set-up: dose 0.3 mg/kg, route oral; settings: in vivo; outline: as §3
# [9] = Area under curve after oral dose of 1 mg/kg; assay type: ADME, organism-based; set-up: dose 1 mg/kg, route oral; settings: in vivo; outline: as §3
# [10] = Area under curve after oral dose of 3 mg/kg; assay type: ADME, organism-based; set-up: dose 3 mg/kg, route oral; settings: in vivo; outline: as §3
# [11] = Cmax value after oral dose of 0.1 mg//kg; assay type: ADME, organism-based; set-up: dose 0.1 mg//kg, route oral; settings: in vivo; outline: as §3
# [12] = Cmax value after oral dose of 0.3 mg/kg; assay type: ADME, organism-based; set-up: dose 0.3 mg/kg, route oral; settings: in vivo; outline: as §3
# [13] = Cmax value after oral dose of 1 mg/kg; assay type: ADME, organism-based; set-up: dose 1 mg/kg, route oral; settings: in vivo; outline: as §3
# [14] = Cmax value after oral dose of 3 mg/kg; assay type: ADME, organism-based; set-up: dose 3 mg/kg, route oral; settings: in vivo; outline: as §3
# [15] = Volume of distribution of central compartment (= dose+ plasma concentration at time zero) after intravenous dose of 0.3 mg/kg; assay type: ADME, organism-based; set-up: dose 0.3 mg/kg, route intravenous; settings: read-out: VI
# Outline: (§4)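 Jugular-vein slow iv bolus (normal saline, 1 mL/kg) in male Sprague-Dawley-derived rats. Plasma was sampled via the tail vein at 0.1–24 h and measured by reverse-phase HPLC after liquid-liquid extraction. Central volume was taken as dose divided by plasma concentration at time zero. Terminal-phase volume was derived from clearance and the plasma elimination rate constant.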
# [16] = Volume of distribution of central compartment (= dose+ plasma concentration at time zero) after intravenous dose of 1 mg/kg; assay type: ADME, organism-based; set-up: dose 1 mg/kg, route intravenous; settings: read-out: VI; outline: as §4
# [17] = Volume of distribution of central compartment (= dose+ plasma concentration at time zero) after intravenous dose of 3 mg/kg; assay type: ADME, organism-based; set-up: dose 3 mg/kg, route intravenous; settings: read-out: VI; outline: as §4
# [18] = Volume of distribution of the terminal phase (= CLp+ plasma elimination rate constant) after intravenous dose of 0.3 mg/kg; assay type: ADME, organism-based; set-up: dose 0.3 mg/kg, route intravenous; settings: read-out: Vbeta; outline: as §4
# [19] = Volume of distribution of the terminal phase (= CLp+ plasma elimination rate constant) after intravenous dose of 1 mg/kg; assay type: ADME, organism-based; set-up: dose 1 mg/kg, route intravenous; settings: read-out: Vbeta; outline: as §4
# [20] = Volume of distribution of the terminal phase (= CLp+ plasma elimination rate constant) after intravenous dose of 3 mg/kg; assay type: ADME, organism-based; set-up: dose 3 mg/kg, route intravenous; settings: read-out: Vbeta; outline: as §4
# [21] = Tmax value after oral dose of 0.1 mg//kg; assay type: ADME, organism-based; settings: in vivo
# Outline: (§5)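 Male Sprague-Dawley-derived rats. Compound was given in normal saline at 1 mL/kg, either as a slow iv bolus into the jugular vein or orally by gavage. Plasma underwent liquid-liquid extraction and reverse-phase HPLC. Terminal elimination half-life and time of observed peak concentration were taken from the profiles.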
# [22] = Tmax value after oral dose of 0.3 mg/kg; assay type: ADME, organism-based; set-up: dose 0.3 mg/kg, route oral; settings: in vivo; outline: as §5
# [23] = Tmax value after oral dose of 3 mg/kg; assay type: ADME, organism-based; set-up: dose 3 mg/kg, route oral; settings: in vivo; outline: as §5
# [24] = Plasma clearance after intravenous dose of 0.3 mg/kg; assay type: ADME, organism-based; set-up: dose 0.3 mg/kg, route intravenous; settings: read-out: Clp
# Outline: (§6)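 Male Sprague-Dawley-derived rats received a slow iv bolus into the jugular vein of the compound in normal saline (1 mL/kg). Tail-vein heparinized blood was drawn from 0.1 to 24 h and assayed by reverse-phase HPLC after liquid-liquid extraction. Total plasma clearance was calculated as dose divided by AUC and reported as mean (SEM).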
# [25] = Plasma clearance after intravenous dose of 1 mg/kg; assay type: ADME, organism-based; set-up: dose 1 mg/kg, route intravenous; settings: read-out: Clp; outline: as §6
# [26] = Plasma clearance after intravenous dose of 3 mg/kg; assay type: ADME, organism-based; set-up: dose 3 mg/kg, route intravenous; settings: read-out: Clp; outline: as §6
# [27] = Bioavailability after oral dose of 0.1 mg//kg; assay type: ADME, organism-based; settings: eutheria, in vivo; outline: as §3
# [28] = Bioavailability after oral dose of 0.3 mg/kg; assay type: ADME, organism-based; settings: eutheria, in vivo; outline: as §3
# [29] = Bioavailability after oral dose of 1 mg/kg; assay type: ADME, organism-based; settings: eutheria, in vivo; outline: as §3
# [30] = Bioavailability after oral dose of 3 mg/kg; assay type: ADME, organism-based; settings: eutheria, in vivo; outline: as §3
# [31] = Half-life period of compound after intravenous dose of 1 mg/kg; assay type: ADME, organism-based; set-up: dose 1 mg/kg, route intravenous; settings: in vivo; outline: as §5
# [32] = Half-life period of compound after intravenous dose of 3 mg/kg; assay type: ADME, organism-based; set-up: dose 3 mg/kg, route intravenous; settings: in vivo; outline: as §5
# [33] = Half-life period after oral dose of 0.1 mg//kg; assay type: ADME, organism-based; settings: in vivo; outline: as §3
# [34] = Half-life period after oral dose of 0.3 mg/kg; assay type: ADME, organism-based; set-up: dose 0.3 mg/kg, route oral; settings: in vivo; outline: as §3
# [35] = Half-life period after oral dose of 1 mg/kg; assay type: ADME, organism-based; set-up: dose 1 mg/kg, route oral; settings: in vivo; outline: as §3
# [36] = Half-life period after oral dose of 3 mg/kg; assay type: ADME, organism-based; set-up: dose 3 mg/kg, route oral; settings: in vivo; outline: as §3
# [37] = target: T1, Type-1 angiotensin II receptor A (Rattus norvegicus, UniProt P25095); experiment: Binding affinity against angiotensin II receptor from rat liver
# T1 sequence (P25095 whole entry): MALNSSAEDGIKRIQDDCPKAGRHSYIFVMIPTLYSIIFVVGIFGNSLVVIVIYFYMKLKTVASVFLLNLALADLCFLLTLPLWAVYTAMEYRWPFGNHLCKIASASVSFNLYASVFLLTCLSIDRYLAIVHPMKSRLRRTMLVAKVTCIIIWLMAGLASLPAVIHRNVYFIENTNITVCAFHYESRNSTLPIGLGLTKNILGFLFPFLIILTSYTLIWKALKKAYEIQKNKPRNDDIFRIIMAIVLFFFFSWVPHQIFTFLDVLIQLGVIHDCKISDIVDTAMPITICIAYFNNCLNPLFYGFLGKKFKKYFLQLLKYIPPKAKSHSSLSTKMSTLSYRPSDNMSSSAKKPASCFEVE
# Outline: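 Rat liver membranes were incubated with [125I]-saralasin to measure angiotensin II type 1 receptor binding. Nonspecific binding was defined with 1 µM angiotensin.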
# Rattus norvegicus [38] = experiment: % decrease in blood pressure after 24 hours at a dose of 0.1 mg/kg in male rats by using Furosemide-treated spontaneous hypertensive model; assay type: functional; outline: as §1
# Rattus norvegicus [39] = experiment: % decrease in blood pressure after 4 hours at a dose of 0.1 mg/kg in male rats by using Furosemide-treated spontaneous hypertensive model; assay type: functional; outline: as §1
# Rattus norvegicus [40] = experiment: % decrease in blood pressure after 4 hours at a dose of 1 mg/kg in male rats by using Renal artery hypertensive model; assay type: functional; outline: as §2
# Rattus norvegicus [41] = experiment: % decrease in blood pressure after 4 hours in male rats at a dose of 0.01 mg/kg by using Renal artery hypertensive model; assay type: functional; outline: as §2
# Rattus norvegicus [42] = experiment: % decrease in blood pressure after 4 hours in male rats at a dose of 0.03 mg/kg by using Renal artery hypertensive model; assay type: functional; outline: as §2
# Rattus norvegicus [43] = experiment: % decrease in blood pressure after 4 hours in male rats at a dose of 0.3 mg/kg by using Renal artery hypertensive model; assay type: functional; outline: as §2
# [44] = Half-life period of compound after intravenous dose of 0.3 mg/kg; assay type: ADME, organism-based; set-up: dose 0.3 mg/kg, route intravenous; settings: in vivo; outline: as §5
# [45] = Tmax value after oral dose of 1 mg/kg; assay type: ADME, organism-based; set-up: dose 1 mg/kg, route oral; settings: in vivo; outline: as §5
compound,measurement,setting,value
CCCN(Cc1ccc(-c2ccccc2-c2nn[nH]n2)cc1)c1nnccc1C(=O)O,Decrease in blood pressure,Rattus norvegicus [1],18%
same,Decrease in blood pressure,Rattus norvegicus [2],3%
CCCCN(Cc1ccc(-c2ccccc2-c2nn[nH]n2)cc1)c1nccnc1C(=O)O,Decrease in blood pressure,Rattus norvegicus [1],21%
same,Decrease in blood pressure,Rattus norvegicus [2],7%
CCCCc1nc(Cl)c(CO)n1Cc1ccc(-c2ccccc2-c2nnn[nH]2)cc1 [LOSARTAN],Decrease in blood pressure,Rattus norvegicus [3],34%
same,Decrease in blood pressure,Rattus norvegicus [4],21%
same,Decrease in blood pressure,Rattus norvegicus [5],27%
same,Decrease in blood pressure,Rattus norvegicus [6],inactive
CCCN(Cc1ccc(-c2ccccc2-c2nnn[nH]2)cc1)c1ncccc1C(=O)O,AUC,[7],8.21 µg/h/mL
same,AUC,[8],24.44 µg/h/mL
same,AUC,[9],28.87 µg/h/mL
same,AUC,[10],90.15 µg/h/mL
same,Cmax,[11],490 ng/mL
same,Cmax,[12],1350 ng/mL
same,Cmax,[13],2770 ng/mL
same,Cmax,[14],9600 ng/mL
same,Vd,[15],0.04 L/kg
same,Vd,[16],0.04 L/kg
same,Vd,[17],0.04 L/kg
same,Vd,[18],0.17 L/kg
same,Vd,[19],0.13 L/kg
same,Vd,[20],0.12 L/kg
same,Tmax,[21],1.3 h
same,Tmax,[22],1.4 h
same,Tmax,[23],0.9 h
same,clearance,[24],0.07 mL/min
same,clearance,[25],0.07 mL/min
same,clearance,[26],0.07 mL/min
same,bioavailability,[27],97.9%
same,bioavailability,[28],97.2%
same,bioavailability,[29],34.9%
same,bioavailability,[30],36.3%
same,half-life,[31],7.1 h
same,half-life,[32],6.6 h
same,half-life,[33],≤ 12 h
same,half-life,[34],> 12 h
same,half-life,[35],6.9 h
same,half-life,[36],5.7 h
same,Ki,[37],0.61 nM
same,Decrease in blood pressure,Rattus norvegicus [38],36%
same,Decrease in blood pressure,Rattus norvegicus [1],46%
same,Decrease in blood pressure,Rattus norvegicus [39],23%
same,Decrease in blood pressure,Rattus norvegicus [2],32%
same,Decrease in blood pressure,Rattus norvegicus [40],40%
same,Decrease in blood pressure,Rattus norvegicus [41],22%
same,Decrease in blood pressure,Rattus norvegicus [42],10%
same,Decrease in blood pressure,Rattus norvegicus [43],36%
same,half-life,[44],9.5 h
same,Tmax,[45],0.9 h
CCCN(Cc1ccc(-c2ccccc2-c2nn[nH]n2)cc1)c1nccc(C)c1C(=O)O,Decrease in blood pressure,Rattus norvegicus [1],15%
same,Decrease in blood pressure,Rattus norvegicus [2],10%
